Assay results pooled from the literature.
Target: Aurora kinase B (AURKB, Homo sapiens, UniProt Q96GD4)
Effect on: enzyme activity

SMILES | action | method | tested at | remaining activity
Cc1nn(CC(F)(F)F)cc1Nc1ncc(Br)c(NCc2ccc(S(N)(=O)=O)cc2)n1 | inhibitor | radiometric | 1 µM | 87%
CC(C)(C)C(=O)c1sc(NC2CCCCC2)nc1N | inhibitor | – | 10 µM | 107%
Cc1nn(CC(F)(F)F)cc1Nc1nccc(NCCc2cnc[nH]2)n1 | inhibitor | radiometric | 1 µM | 71%
FC(F)c1nc2ccccc2n1-c1nc(N2CCOCC2)nc(N2CCOCC2)n1 | inhibitor | – | 10 µM | 94%
CC(C)(C)c1nc(-c2cccc(NS(=O)(=O)c3c(F)cccc3F)c2F)c(-c2ccnc(N)n2)s1 | inhibitor | radiometric | 1 µM | 81%
COc1cc(Nc2cnc(C#N)c(O[C@H](C)CN(C)C)n2)ncc1-c1cnn(C)c1 | inhibitor | radiometric | 10 µM | 53%
Cc1nn(CC(F)(F)F)cc1Nc1ncc(Br)c(NCCCNC(=O)C2CCC2)n1 | inhibitor | radiometric | 1 µM | 38%
O=C1Nc2ccc(Cl)cc2C1=Cc1cc(Cl)c(O)c(Cl)c1 | – | – | 0.5 µM | 9.19%
Nc1nc(NC2CCCCC2)sc1C(=O)c1ccccc1 | inhibitor | – | 10 µM | 75%
Cc1ccc(C(=O)Nc2ccc(CN3CCN(C)CC3)c(C(F)(F)F)c2)cc1C#Cc1cnc2cccnn12 | inhibitor | – | 23.5 nM | 84%
COc1cc2c(N3CCN(C(=O)Nc4ccc(OC(C)C)cc4)CC3)ncnc2cc1OCCCN1CCCCC1 | – | – | 0.5 µM | 89.6%
O=C(NCCCNc1nc(Nc2cccc(CN3CCOCC3)c2)ncc1C1CC1)C1CCC1 | inhibitor | radiometric | 1 µM | 5%
Oc1cccc(-c2nc(N3CCOCC3)c3oc4ncccc4c3n2)c1 | inhibitor | – | 10 µM | 95%
Cc1cnc(NC2CCOCC2)nc1-n1cnc(C(=O)NC(CN)c2cc(F)cc(Cl)c2)c1 (stereo not shown) | inhibitor | radiometric | 1 µM | 84%
O=C(Nc1cnn(-c2csc(C(=O)NC3COC3)c2)c1)Nc1c(F)cccc1Cl | inhibitor | – | 5 µM | 69.8%
COc1cc2ncnc(Nc3ccc(F)c(Cl)c3)c2cc1OCCCN1CCOCC1 | – | – | 0.5 µM | 106%
COc1cc(Cl)c(C(=O)N[C@@H](CN[C@H]2CC[C@@H](N)CC2)Cc2ccc(C#N)cc2)cc1-c1ccc(CN[C@H](C)c2ccc(C)cc2)o1 | inhibitor | – | 1 µM | 96%
CN1CCc2cc(Nc3ncc(C4CC4)c(NCCCNC(=O)C4CCC4)n3)ccc2C1 | inhibitor | radiometric | 1 µM | 8%
Cc1ccc(Nc2nccc(N(C)c3ccc4c(C)n(C)nc4c3)n2)cc1S(N)(=O)=O | inhibitor | – | 0.5 µM | 64.6%
